Experimental data from different studies.
Each line is one published result; the experiments were not run side by side.
Observed: metabolic stability
Species: human

Cc1ncc2n1-c1ccc(Cl)cc1C(c1ccccc1F)=NC2  hepatocyte CLint (hepatocytes; 0.5 µM, pH 7.4): 57.7 µL/min/10⁶ cells
CONC(=O)[C@H]1[C@@H](O)[C@@]2(O)c3c(OC)cc(OC)cc3O[C@@]2(c2ccc(OC)cc2)[C@@H]1c1ccccc1  microsomal CLint (liver microsomes): 11.6 µL/min/mg
CN1C(=O)Cc2ccc(F)c(CCNCC[C@H]3CN(c4ccc5c(n4)NC(=O)CO5)C(=O)O3)c21  hepatocyte CLint (hepatocytes; 0.5 µM): < 8.2 µL/min/10⁶ cells
O=C(O[C@H]1CCC[C@@]2(C1)OOC1(O2)C2CC3CC(C2)CC1C3)N1CCCCC1 (stereo partly shown)  microsomal CLint (liver microsomes): < 11.6 µL/min/mg
COCC1=N[C@@]2(O)[C@H](C(=O)N(C)OC)[C@@H](c3ccccc3)[C@]3(c4ccc(OC)cc4)Oc4cc(OC)cc(OC)c4[C@]23N1  microsomal CLint (liver microsomes; 1 µM, pH 7.4): 55.8 µL/min/mg
CC(C)C[C@H](NC(=O)[C@@H]1COCCCCCCC(=O)NCC(=O)N2CCC[C@H]2C(=O)N1)C(=O)[C@@]1(C)CO1  scaled CLint (liver microsomes; 2 µM, 1 h): 51.7 mL/min/kg
Cn1c(=O)ccc2ccc(F)c(CCNC[C@H]3CN(c4cnc5c(n4)NC(=O)CO5)C(=O)O3)c21  hepatocyte CLint (hepatocytes; 0.5 µM): 2 µL/min/10⁶ cells
C[C@]12CC[C@H]3[C@@H](CCC4=CC(=O)CC[C@@]43C)[C@@H]1CC[C@@H]2O  hepatocyte CLint (hepatocytes; 1 µM): 110 µL/min/10⁶ cells
COc1ccc2c(c1)[C@]13CCCC[C@@H]1[C@H](C2)N(C)CC3  hepatocyte CLint (hepatocytes; 0.5 µM, pH 7.4): 19 µL/min/10⁶ cells
CNC(C)Cc1ccc2nsnc2c1 (stereo not shown)  scaled CLint (liver microsomes; 0.5 µM): 11.2 mL/min/kg
